Laboratory results reported in ChEMBL document CHEMBL4007452, “Discovery of an Orally Selective Inhibitor of Signal Transducer and Activator of Transcription 3 Using Advanced Multiple Ligand Simultaneous Docking” (J Med Chem, 2017).
Calls of active or inactive are those of the source. No cut-off for these calls is given here.

Tests used:
[1] = AUC (0 to t) in Sprague-Dawley rat plasma at 10 mg/kg, po measured after 24 hrs by UPLC analysis; format: ADME, organism-based; set-up: time < 24 hr, dose 10 mg/kg, route oral
How it was run: (§1)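 Rat plasma sampled from 2 min to 24 h after a single i.v. (1 mg/kg) or p.o. (10 mg/kg) dose. Parameters were derived from the concentration-time profiles. The bioanalytical method was validated to FDA guidelines for selectivity, linearity, LLOQ, accuracy, precision, recovery, matrix effect and stability.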

[2] = tested on: Mus musculus; experiment: Toxicity in BALB/c nude mouse xenografted with human MDA-MB-231 cells assessed as liver damage at 40 mg/kg, po qd administered for 32 days by H&E staining based light microscopy; format: organism-based; conditions: in vivo, 768 h
How it was run: (§2)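 6-week-old female athymic SPF BALB/c nude mice received 5 x 10^6 MDA-MB-231 cells s.c. in the flank. Oral treatment began once tumors reached about 100 mm3, with 8 mice per group and a saline vehicle control. […] Treatment lasted 32 days. Heart, liver, spleen, lung and kidney were fixed 48 h in 10% neutral-buffered formaldehyde, paraffin-embedded, cut at 5 µm, H&E-stained and examined by light microscopy.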

[3] = AUC (0 to infinity) in Sprague-Dawley rat plasma at 10 mg/kg, po measured after 24 hrs by UPLC analysis; format: ADME, organism-based; set-up: dose 10 mg/kg, route oral, time infinity; how it was run: as §1
[4] = AUC (0 to t) in Sprague-Dawley rat plasma at 1 mg/kg, iv measured after 24 hrs by UPLC analysis; format: ADME, organism-based; set-up: dose 1 mg/kg, time < 24 hr, route intravenous; how it was run: as §1
[5] = tested on: Rattus norvegicus; experiment: Apparent volume of distribution in Sprague-Dawley rat plasma at 10 mg/kg, po measured after 24 hrs by UPLC analysis; format: ADME, organism-based; conditions: in vivo; how it was run: as §1
[6] = MRT (0 to infinity) in Sprague-Dawley rat plasma at 1 mg/kg, iv measured after 24 hrs by UPLC analysis; format: ADME, organism-based; how it was run: as §1
[7] = tested on: Mus musculus; experiment: Toxicity in BALB/c nude mouse xenografted with human MDA-MB-231 cells assessed as spleen damage at 40 mg/kg, po qd administered for 32 days by H&E staining based light microscopy; format: organism-based; conditions: in vivo, 768 h; how it was run: as §2
[8] = Terminal half life in Sprague-Dawley rat plasma at 1 mg/kg, iv measured after 24 hrs by UPLC analysis; format: ADME, organism-based; conditions: read-out: beta t1/2 (converted)
How it was run: (§3)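 Rats dosed i.v. or p.o. Plasma concentrations followed from 2 min to 24 h after dosing. The bioanalytical method was validated to FDA guidelines for selectivity, linearity, LLOQ, accuracy, precision, recovery, matrix effect and stability.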

[9] = Apparent volume of distribution in Sprague-Dawley rat plasma at 1 mg/kg, iv measured after 24 hrs by UPLC analysis; format: ADME, organism-based; conditions: read-out: Vz; how it was run: as §1
[10] = AUC (0 to infinity) in Sprague-Dawley rat plasma at 1 mg/kg, iv measured after 24 hrs by UPLC analysis; format: ADME, organism-based; set-up: dose 1 mg/kg, time infinity, route intravenous; how it was run: as §1
[11] = tested on: Mus musculus; experiment: Toxicity in BALB/c nude mouse xenografted with human MDA-MB-231 cells assessed as reduction in body weight at 40 mg/kg, po administered for 32 days; format: organism-based; conditions: in vivo, 768 h
How it was run: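 MDA-MB-231 cells (5 x 10^6) were implanted s.c. in the flank of 6-week-old female athymic BALB/c nude mice. Oral dosing started at a tumor volume of about 100 mm3, with 8 mice per group and a saline vehicle control. […] Body weight was tracked over the 32-day treatment.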

[12] = tested on: Mus musculus; experiment: Toxicity in BALB/c nude mouse xenografted with human MDA-MB-231 cells assessed as heart damage at 40 mg/kg, po qd administered for 32 days by H&E staining based light microscopy; format: organism-based; conditions: in vivo, 768 h; how it was run: as §2
[13] = tested on: Rattus norvegicus; experiment: AUMC (0 to infinity) in Sprague-Dawley rat plasma at 10 mg/kg, po measured after 24 hrs by UPLC analysis; format: ADME, organism-based; conditions: in vivo; how it was run: as §1
[14] = MRT (0 to t) in Sprague-Dawley rat plasma at 1 mg/kg, iv measured after 24 hrs by UPLC analysis; format: ADME, organism-based; how it was run: as §1
[15] = tested on: MDA-MB-231; experiment: Anticancer activity against human MDA-MB-231 cells xenografted in BALB/c nude mouse assessed as reduction in tumor volume at 40 mg/kg, po qd; format: functional, organism-based
How it was run: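 Female athymic BALB/c nude mice, 6 weeks old, bearing s.c. flank MDA-MB-231 xenografts (5 x 10^6 cells). Dosing began at about 100 mm3 tumor volume; 8 mice per group, one tumor each. Drug was given orally in saline, with a saline vehicle control, for 32 days. Caliper L and W measured every other day; volume = 0.5236×L×W².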

[16] = Initial plasma concentration in Sprague-Dawley rat at 1 mg/kg, iv measured after 24 hrs by UPLC analysis; format: ADME, organism-based; how it was run: as §1
[17] = tested on: Rattus norvegicus; experiment: AUMC (0 to infinity) in Sprague-Dawley rat plasma at 1 mg/kg, iv measured after 24 hrs by UPLC analysis; format: ADME, organism-based; conditions: in vivo; how it was run: as §1
[18] = Cmax in Sprague-Dawley rat plasma at 1 mg/kg, iv measured after 24 hrs by UPLC analysis; format: ADME, organism-based; set-up: dose 1 mg/kg, route intravenous; how it was run: as §1
[19] = Terminal half life in Sprague-Dawley rat plasma at 10 mg/kg, po measured after 24 hrs by UPLC analysis; format: ADME, organism-based; conditions: read-out: beta t1/2 (converted); how it was run: as §3
[20] = tested on: Rattus norvegicus; experiment: AUMC (0 to t) in Sprague-Dawley rat plasma at 1 mg/kg, iv measured after 24 hrs by UPLC analysis; format: ADME, organism-based; conditions: in vivo; how it was run: as §1
[21] = tested on: Mus musculus; experiment: Toxicity in BALB/c nude mouse xenografted with human MDA-MB-231 cells assessed as lung damage at 40 mg/kg, po qd administered for 32 days by H&E staining based light microscopy; format: organism-based; conditions: in vivo, 768 h; how it was run: as §2
[22] = MRT (0 to t) in Sprague-Dawley rat plasma at 10 mg/kg, po measured after 24 hrs by UPLC analysis; format: ADME, organism-based; how it was run: as §1
[23] = tested on: Mus musculus; experiment: Toxicity in BALB/c nude mouse xenografted with human MDA-MB-231 cells assessed as kidney damage at 40 mg/kg, po qd administered for 32 days by H&E staining based light microscopy; format: organism-based; conditions: in vivo, 768 h; how it was run: as §2
[24] = tested on: Rattus norvegicus; experiment: AUMC (0 to t) in Sprague-Dawley rat plasma at 10 mg/kg, po measured after 24 hrs by UPLC analysis; format: ADME, organism-based; conditions: in vivo; how it was run: as §1
[25] = Tmax in Sprague-Dawley rat plasma at 10 mg/kg, po measured after 24 hrs by UPLC analysis; format: ADME, organism-based; how it was run: as §3
[26] = Cmax in Sprague-Dawley rat plasma at 10 mg/kg, po measured after 24 hrs by UPLC analysis; format: ADME, organism-based; set-up: dose 10 mg/kg, route oral; how it was run: as §1
[27] = Oral bioavailability in Sprague-Dawley rat at 10 mg/kg measured after 24 hrs by UPLC analysis; format: ADME, organism-based; conditions: in vivo
[28] = MRT (0 to infinity) in Sprague-Dawley rat plasma at 10 mg/kg, po measured after 24 hrs by UPLC analysis; format: ADME, organism-based; how it was run: as §1
[29] = Tmax in Sprague-Dawley rat plasma at 1 mg/kg, iv measured after 24 hrs by UPLC analysis; format: ADME, organism-based; how it was run: as §3
[30] = tested on: Mus musculus; experiment: Toxicity in BALB/c nude mouse xenografted with […] S180 cells assessed as reduction in liver size at 1 mg/kg, ip after 21 days; format: organism-based; conditions: in vivo, 504 h
[31] = tested on: Mus musculus; experiment: Toxicity in BALB/c nude mouse xenografted with […] S180 cells assessed as reduction in spleen size at 1 mg/kg, ip after 21 days; format: organism-based; conditions: in vivo, 504 h
[32] = tested on: CCRF S-180; experiment: Anticancer activity against […] cells xenografted in BALB/c nude mouse assessed as reduction in tumor weight at 1 mg/kg, ip measured after 21 days relative to vehicle control; format: functional; set-up: scale not given: the % may be the effect or the level left
How it was run: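 Male mice, 4 weeks old, given s.c. flank S180 mouse sarcoma cells (3 x 10^6). From day 2, 10 mice per group received saline vehicle, oral drug at 5 mg/kg, or i.p. drug at 1 mg/kg, each dissolved in saline. Therapy ran 21 days; tumor weight and body weight were recorded.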

[33] = tested on: Mus musculus; experiment: Toxicity in BALB/c nude mouse xenografted with […] S180 cells assessed as reduction in kidney size at 1 mg/kg, ip after 21 days; format: organism-based; conditions: in vivo, 504 h
[34] = tested on: Mus musculus; experiment: Toxicity in BALB/c nude mouse xenografted with […] S180 cells assessed as body weight loss at 1 mg/kg, ip after 13 days relative to vehicle control; format: organism-based; conditions: in vivo, 312 h
[35] = Antiproliferative activity against human UW288-1 cells after 24 hrs by MTT assay; format: functional, cell-based; conditions: UW288-1, 24 h
How it was run: (§4)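 Cells were seeded at 3000 per well and incubated 24 h at 37 °C. Compounds were added in triplicate with 10% FBS: 0.1-10 or 0.1-20 µM for cancer lines, 3.125-400 µM for MCF-10A. Viability was read by MTT absorbance at 595 nm, with IC50 fitted from the curves. DMSO stocks were 20 mM.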

[36] = Antiproliferative activity against human UW426 cells after 24 hrs by MTT assay; format: functional, cell-based; conditions: UW426, 24 h; how it was run: as §4
[37] = tested on: U2OS; experiment: Antiproliferative activity against human U2OS cells after 24 hrs by MTT assay; format: functional, cell-based; how it was run: as §4
[38] = biological target: Epidermal growth factor receptor (Homo sapiens) (UniProt P00533); experiment: Inhibition of EGFR in human MDA-MB-231 cells assessed as reduction in p-Akt level at 2.5 to 5 uM after 12 hrs by immunoblot analysis; format: cell-based
Epidermal growth factor receptor (Homo sapiens), sequence (P00533 whole entry): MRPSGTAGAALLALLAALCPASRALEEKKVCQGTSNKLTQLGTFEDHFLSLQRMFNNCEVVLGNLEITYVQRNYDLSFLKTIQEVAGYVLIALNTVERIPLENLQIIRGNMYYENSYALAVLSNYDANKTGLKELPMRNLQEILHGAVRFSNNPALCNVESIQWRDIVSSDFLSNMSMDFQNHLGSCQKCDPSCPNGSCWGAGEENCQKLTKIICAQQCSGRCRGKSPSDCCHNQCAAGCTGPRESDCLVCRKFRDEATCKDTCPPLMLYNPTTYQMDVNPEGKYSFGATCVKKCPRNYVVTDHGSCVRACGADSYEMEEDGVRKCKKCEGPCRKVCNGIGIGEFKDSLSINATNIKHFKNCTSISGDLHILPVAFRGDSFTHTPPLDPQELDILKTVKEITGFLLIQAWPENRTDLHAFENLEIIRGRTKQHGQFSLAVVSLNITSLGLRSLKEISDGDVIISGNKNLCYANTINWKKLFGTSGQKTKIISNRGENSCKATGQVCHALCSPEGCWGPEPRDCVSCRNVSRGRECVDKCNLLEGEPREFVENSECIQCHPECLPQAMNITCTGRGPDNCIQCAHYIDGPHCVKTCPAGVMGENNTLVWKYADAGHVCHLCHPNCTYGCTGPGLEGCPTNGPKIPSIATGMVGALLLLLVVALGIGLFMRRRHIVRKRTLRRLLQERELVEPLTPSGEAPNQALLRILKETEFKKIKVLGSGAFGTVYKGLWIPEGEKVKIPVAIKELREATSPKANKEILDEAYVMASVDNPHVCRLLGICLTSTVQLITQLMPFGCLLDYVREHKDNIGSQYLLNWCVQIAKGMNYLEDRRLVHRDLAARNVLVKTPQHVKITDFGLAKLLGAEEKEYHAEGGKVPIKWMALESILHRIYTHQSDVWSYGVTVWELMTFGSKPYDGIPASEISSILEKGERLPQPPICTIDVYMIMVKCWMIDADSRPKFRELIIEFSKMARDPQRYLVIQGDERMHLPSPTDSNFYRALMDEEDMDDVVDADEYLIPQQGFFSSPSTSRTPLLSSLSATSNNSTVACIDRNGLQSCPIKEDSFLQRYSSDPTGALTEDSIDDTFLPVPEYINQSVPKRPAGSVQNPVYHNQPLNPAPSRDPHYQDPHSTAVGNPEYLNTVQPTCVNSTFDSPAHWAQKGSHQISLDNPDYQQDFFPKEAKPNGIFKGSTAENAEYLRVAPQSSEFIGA
How it was run: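 MDA-MB-231 cells at 60–80% confluence were treated 12 h with 10% FBS at 2.5-10 µM or 2.5-5 µM, against a DMSO control. Whole-cell lysates were immunoblotted, with bands quantified as percent of control.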

[39] = Antiproliferative activity against human BkPC-3 cells after 24 hrs by MTT assay; format: functional, cell-based; conditions: BkPC-3, 24 h; how it was run: as §4
[40] = tested on: MDA-MB-231; experiment: Antiproliferative activity against human MDA-MB-231 cells after 24 hrs by MTT assay; format: functional, cell-based; conditions: MDA-MB-231, 24 h; how it was run: as §4

In the case of `COc1cc2ncnc(Nc3ccc(F)c(Cl)c3)c2cc1OCCCN1CCOCC1` [GEFITINIB], the AUC(0-t) at 24 h [1] is reported as 2360 ng·h/mL, the Activity [2] is reported as “Non-Toxic” and the AUC(0-inf) [3] is reported as 2370 ng·h/mL. For the same compound, the AUC(0-t) at 24 h [4] was 491 ng·h/mL, the Vz [5] was 13.2387 L/kg and the MRT inf [6] was 2.4 h. For the same compound, the Activity [7] was “Non-Toxic”, the half-life [8] was 2.39 h and the Vd [9] was 6.68 L/kg. For the same compound, the AUC(0-inf) [10] was 501 ng·h/mL, the Activity [11] was “Non-Toxic” and the Activity [12] was “Non-Toxic”. The AUMC [13] was 5903.9 hr2.ng/ml, the MRT last at 24 h [14] was 2.12 h and the Activity [15] was “Active”. It also gave a C0 at 24 h [16] of 715 ng/mL, an AUMC [17] of 1261.5 hr2.ng/ml and a Cmax [18] of 621 ng/mL. The half-life [19] was 2.17 h, the AUMCt [20] was 1098 hr2.ng/ml and the Activity [21] was “Non-Toxic”. For the same compound, the MRT last at 24 h [22] was 2.4 h, the Activity [23] was “Non-Toxic” and the AUMCt [24] was 5649.7 hr2.ng/ml. The Tmax [25] was 1 h, the Cmax [26] was 1200 ng/mL and the bioavailability [27] was 47.4%. For the same compound, the MRT inf [28] was 2.49 h and the Tmax [29] was 1.98 min.
In the case of `COc1cccc2c1C(=O)c1c(O)c3c(c(O)c1C2=O)C[C@@](O)(C(=O)CO)C[C@@H]3O[C@H]1C[C@H](N)[C@H](O)[C@H](C)O1` [DOXORUBICIN], the Activity [30] is reported as “Toxic”, the Activity [31] is reported as “Toxic” and the Activity [32] is reported as 52.23%. The Activity [33] was “Toxic” and the Activity [34] was 21.01%.
Compound `CN(CC(=O)N(Cc1ccc(C2CCCCC2)cc1)c1ccc(C(=O)O)c(O)c1)S(=O)(=O)c1c(F)c(F)c(F)c(F)c1F` has an IC50 [35] of 9.8 µM, an IC50 [36] of 10.2 µM and an IC50 [37] of 8.3 µM. For the same compound, the inhibition [38] was “Active”, the IC50 [39] was 6.9 µM and the IC50 [40] was 6.8 µM.
